According to ChEMBL document CHEMBL1159071, “Discovery of 4-(5-methyloxazolo[4,5-b]pyridin-2-yl)-1,4-diazabicyclo[3.2.2]nonane (CP-810,123), a novel alpha 7 nicotinic acetylcholine receptor agonist for the treatment of cognitive disorders in schizophrenia: synthesis, SAR development, and in vivo efficacy in cognition models” (J Med Chem, 2010):
pEC50, pIC50, pKi: −log10 of the molar value. The source made the active and inactive calls. The rule behind the calls is not given here.

What was measured:
[1] = Permeability from apical to basolateral side in dog MDCK cells at 2 uM; type: ADME, cell-based, Canis lupus familiaris; conditions: read-out: permeability
Summary of the method: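 MS quantification of apical-to-basolateral transfer of compound at 2 μM across contiguous MDCK cell monolayers.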

[2] = target: T1, Muscarinic acetylcholine receptor M5 (Homo sapiens, UniProt P08912); assay: Inhibition of muscarinic M5 receptor
T1 sequence (P08912 whole entry): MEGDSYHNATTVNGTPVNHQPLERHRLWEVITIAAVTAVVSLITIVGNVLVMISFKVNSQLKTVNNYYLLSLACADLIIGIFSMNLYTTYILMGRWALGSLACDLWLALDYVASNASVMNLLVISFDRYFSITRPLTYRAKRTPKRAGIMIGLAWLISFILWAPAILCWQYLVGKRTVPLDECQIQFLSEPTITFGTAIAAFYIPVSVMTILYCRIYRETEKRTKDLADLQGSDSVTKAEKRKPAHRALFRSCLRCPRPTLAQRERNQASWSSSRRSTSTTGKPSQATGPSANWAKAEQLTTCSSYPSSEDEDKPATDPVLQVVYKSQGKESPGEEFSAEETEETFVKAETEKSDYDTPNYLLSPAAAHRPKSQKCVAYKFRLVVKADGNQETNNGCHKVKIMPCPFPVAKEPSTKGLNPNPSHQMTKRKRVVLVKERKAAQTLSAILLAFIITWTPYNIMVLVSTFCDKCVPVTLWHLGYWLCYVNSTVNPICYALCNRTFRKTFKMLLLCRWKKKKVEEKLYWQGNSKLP

[3] = target: Neuronal acetylcholine receptor subunit alpha-7 (Rattus norvegicus) (UniProt Q05941); assay: Ex vivo receptor binding at alpha7 nicotinic acetylcholine receptor in rat hippocampal brain after 30 mins by [125I]alpha-bungarotoxin binding assay; type: tissue-based; conditions: Hippocampus
Sequence of Neuronal acetylcholine receptor subunit alpha-7 (Rattus norvegicus) (Q05941 whole entry): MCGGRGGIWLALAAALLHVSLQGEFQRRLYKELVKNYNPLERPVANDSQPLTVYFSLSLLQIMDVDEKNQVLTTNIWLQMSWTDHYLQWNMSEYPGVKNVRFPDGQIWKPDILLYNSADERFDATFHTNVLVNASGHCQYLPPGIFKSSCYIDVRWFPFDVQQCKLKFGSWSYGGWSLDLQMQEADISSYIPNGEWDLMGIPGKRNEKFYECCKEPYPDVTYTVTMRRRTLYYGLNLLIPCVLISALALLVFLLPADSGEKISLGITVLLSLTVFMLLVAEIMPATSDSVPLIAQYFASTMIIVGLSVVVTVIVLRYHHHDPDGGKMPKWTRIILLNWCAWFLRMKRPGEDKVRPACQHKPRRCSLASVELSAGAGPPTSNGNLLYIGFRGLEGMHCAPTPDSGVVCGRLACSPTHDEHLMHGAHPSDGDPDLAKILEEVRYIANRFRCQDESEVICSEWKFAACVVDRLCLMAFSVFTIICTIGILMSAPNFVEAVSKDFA
Summary of the method: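 Rats dosed sc with compound or vehicle, 3 per dose group; hippocampus taken 30 min later and homogenized in HEPES buffer pH 7.5. Homogenate incubated 2 h at 37 °C with 0.4 nM [125I]α-bungarotoxin. Nonspecific binding with 1 μM methyllycaconitine; filtration onto GF/B. Occupancy-versus-dose ED50 derived.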

[4] = Ratio of drug level in brain to plasma of rat at 1 mg/kg, sc after 40 mins; conditions: brain and plasma
Rattus norvegicus [5] = assay: Cognitive enhancement in Sprague-Dawley rat assessed as improvement of scopolamine-impaired performance at 1 mg/kg, sc administered 30 mins before scopolamine challenge by novel object recognition assay; type: functional, organism-based; set-up: dose 1 mg/kg
Summary of the method: (§1)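 Rats habituated to the arena 3 min on day 1. Next day, 10-15 per group dosed sc with vehicle or compound, then 30 min later vehicle or (-)-scopolamine 0.2 mg/kg sc. After 30 min more, two identical objects shown 3 min; 2.5 h later one novel and one familiar object for 3 min. Exploration time per object, mean ± SEM.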

[6] = target: Neuronal acetylcholine receptor subunit alpha-7 (Rattus norvegicus, UniProt Q05941); assay: Displacement of [125I]BTX from rat alpha7 nicotinic acetylcholine receptor expressed in GH4C1 cells; type: cell-based, GH4-C1
Sequence of Neuronal acetylcholine receptor subunit alpha-7 (Q05941 whole entry): as above
Summary of the method: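 GH4C1 membranes (20 mM HEPES, 118 mM NaCl, 4.5 mM KCl, 2.5 mM CaCl2, 1.2 mM MgSO4, pH 7.5) incubated 2 h at 37 °C with [125I]α-bungarotoxin 0.4 nM final. Nonspecific binding with 1 μM methyllycaconitine; filtration onto PEI-treated GF/B filters. Ki = IC50/(1+[L]/KD); six-point curves in triplicate; geometric mean with 95% CI.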

Rattus norvegicus [7] = assay: Cognitive enhancement in Sprague-Dawley rat assessed as reversal of amphetamine-induced auditory sensory gating deficit at 0.3 mg/kg, sc; type: functional, organism-based; set-up: dose 0.3 mg/kg
Summary of the method: (§2)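 Male Sprague-Dawley rats (250-300 g) under chloral hydrate (400 mg/kg ip), femoral vein cannulated. CA3 hippocampal field potential recorded; auditory-evoked responses averaged over 50 stimulus pairs at 10 s interstimulus interval. Gating disrupted by d-amphetamine 1 mg/kg iv; compound sc. Read-out is reversal of the amphetamine deficit; PBS vehicle; two-tailed paired t-test.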

[8] = target: T2, 5-hydroxytryptamine receptor 3A (Homo sapiens, UniProt P46098); assay: […] at human 5HT3 receptor expressed in human skin epithelial cells assessed as stimulation of calcium flux by FLIPR assay; type: functional, cell-based, Epithelial cell
T2 sequence (P46098 whole entry): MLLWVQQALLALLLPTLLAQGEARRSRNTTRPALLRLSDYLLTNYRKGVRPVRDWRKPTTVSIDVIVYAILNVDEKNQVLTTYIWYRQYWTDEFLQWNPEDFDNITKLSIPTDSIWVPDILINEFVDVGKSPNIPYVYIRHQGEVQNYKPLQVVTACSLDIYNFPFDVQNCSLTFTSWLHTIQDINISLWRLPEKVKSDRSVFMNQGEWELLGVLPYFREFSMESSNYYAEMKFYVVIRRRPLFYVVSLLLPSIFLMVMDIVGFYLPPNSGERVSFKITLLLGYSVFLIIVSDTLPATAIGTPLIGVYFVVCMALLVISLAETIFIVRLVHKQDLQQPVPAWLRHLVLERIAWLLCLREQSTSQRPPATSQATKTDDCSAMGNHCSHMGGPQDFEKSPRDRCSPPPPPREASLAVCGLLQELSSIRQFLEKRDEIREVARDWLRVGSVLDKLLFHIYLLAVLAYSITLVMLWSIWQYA
Summary of the method: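 Human 5-HT3A stably in human skin epithelial cells, plated 15 000 cells/well 2 days ahead; loaded 1 h at 37 °C with Fluo-4 (8 μM final), washed into HBSS with 20 mM Tris-HEPES, 1 μM atropine, 4 mM Ca2+, pH 7.4. Compound added 2 min, then 5-HT challenge (250 nM final) 2 min; FLIPR calcium read.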

Plasma = assay: Fraction unbound in rat plasma; type: ADME, cell-free
[9] = Agonist activity at human alpha7 nAChR/mouse 5HT3 chimeric receptor expressed in SH-EP1 cells assessed as increase in intracellular calcium level relative to 100 uM nicotine; type: functional
Summary of the method: (§3)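 α7-5HT3 chimera stably in SH-EP1 cells grown to confluence; loaded with Calcium Green 1 AM (2 μM final) 60 min at 37 °C. Compound added directly; calcium rise read by FLIPR (excitation 488 nm, emission >525 nm).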

Rattus norvegicus [10] = assay: Cognitive enhancement in Sprague-Dawley rat assessed as reversal of amphetamine-induced auditory sensory gating deficit at 1 mg/kg, sc; type: functional, organism-based; set-up: dose 1 mg/kg; summary of the method: as §2
[11] = Oral bioavailability in rat; type: ADME, organism-based; conditions: in vivo
Rattus norvegicus [12] = assay: Cognitive enhancement in Sprague-Dawley rat assessed as improvement of scopolamine-impaired performance at 0.32 mg/kg, sc administered 30 mins before scopolamine challenge by novel object recognition assay; type: functional, organism-based; set-up: dose 0.32 mg/kg; summary of the method: as §1
[13] = target: Muscarinic acetylcholine receptor M3 (Homo sapiens, UniProt P20309); assay: Inhibition of muscarinic M3 receptor
Sequence of Muscarinic acetylcholine receptor M3 (P20309 whole entry): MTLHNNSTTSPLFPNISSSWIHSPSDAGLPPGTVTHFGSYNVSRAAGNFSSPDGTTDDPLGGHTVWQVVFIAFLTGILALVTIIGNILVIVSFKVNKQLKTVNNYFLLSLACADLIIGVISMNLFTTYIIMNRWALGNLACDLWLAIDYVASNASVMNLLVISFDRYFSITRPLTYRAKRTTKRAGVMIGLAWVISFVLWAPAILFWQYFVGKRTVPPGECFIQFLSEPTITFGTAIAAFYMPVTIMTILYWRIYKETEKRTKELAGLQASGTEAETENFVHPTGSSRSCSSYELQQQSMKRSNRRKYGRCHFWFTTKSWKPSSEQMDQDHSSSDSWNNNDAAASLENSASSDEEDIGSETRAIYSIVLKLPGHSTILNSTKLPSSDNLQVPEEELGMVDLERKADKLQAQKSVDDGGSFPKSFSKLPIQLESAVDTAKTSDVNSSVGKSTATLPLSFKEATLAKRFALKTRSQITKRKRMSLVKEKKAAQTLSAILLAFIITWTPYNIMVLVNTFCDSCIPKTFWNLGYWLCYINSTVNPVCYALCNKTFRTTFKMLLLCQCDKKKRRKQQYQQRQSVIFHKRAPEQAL

[14] = target: Neuronal acetylcholine receptor; alpha4/beta2 (Rattus norvegicus, UniProt P09483+P12390); assay: Displacement of [3H]nicotine from alpha4beta2 nAChR in rat brain homogenate; type: tissue-based
Sequence of Neuronal acetylcholine receptor; alpha4/beta2 (P09483 whole entry): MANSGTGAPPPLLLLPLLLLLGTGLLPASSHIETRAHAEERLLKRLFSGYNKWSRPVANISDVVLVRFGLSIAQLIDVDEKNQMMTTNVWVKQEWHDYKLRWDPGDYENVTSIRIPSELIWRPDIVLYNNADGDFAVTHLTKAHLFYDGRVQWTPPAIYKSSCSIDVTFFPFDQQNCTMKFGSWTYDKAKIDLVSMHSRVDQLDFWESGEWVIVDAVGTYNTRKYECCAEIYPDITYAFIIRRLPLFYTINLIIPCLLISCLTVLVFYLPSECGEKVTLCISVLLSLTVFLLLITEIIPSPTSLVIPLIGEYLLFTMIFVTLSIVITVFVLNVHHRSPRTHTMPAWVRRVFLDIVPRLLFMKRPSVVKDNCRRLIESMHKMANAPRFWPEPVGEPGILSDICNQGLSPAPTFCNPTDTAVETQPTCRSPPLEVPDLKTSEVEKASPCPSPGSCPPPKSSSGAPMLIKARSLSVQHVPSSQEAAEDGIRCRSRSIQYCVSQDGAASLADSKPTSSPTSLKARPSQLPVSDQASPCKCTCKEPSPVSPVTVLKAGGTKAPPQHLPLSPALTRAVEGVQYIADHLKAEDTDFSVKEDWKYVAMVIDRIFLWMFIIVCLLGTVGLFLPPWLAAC
Sequence of Neuronal acetylcholine receptor; alpha4/beta2 (P12390 whole entry): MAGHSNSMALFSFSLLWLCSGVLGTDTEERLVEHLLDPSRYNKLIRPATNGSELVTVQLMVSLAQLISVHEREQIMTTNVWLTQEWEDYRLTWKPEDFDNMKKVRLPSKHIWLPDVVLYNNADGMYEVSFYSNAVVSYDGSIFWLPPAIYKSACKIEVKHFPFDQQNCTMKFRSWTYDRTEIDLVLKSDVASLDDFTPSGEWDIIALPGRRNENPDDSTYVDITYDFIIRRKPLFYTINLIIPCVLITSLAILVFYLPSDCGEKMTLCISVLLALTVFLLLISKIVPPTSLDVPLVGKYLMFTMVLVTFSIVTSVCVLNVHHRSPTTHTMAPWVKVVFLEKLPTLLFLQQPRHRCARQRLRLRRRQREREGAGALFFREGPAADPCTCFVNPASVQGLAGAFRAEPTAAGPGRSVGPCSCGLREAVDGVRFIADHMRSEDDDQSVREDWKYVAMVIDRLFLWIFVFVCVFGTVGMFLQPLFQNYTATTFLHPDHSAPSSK
Summary of the method: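 Rat brain homogenate membranes; [3H]nicotine used as radioligand. Ki taken as the average of a six-point dose-response curve run in triplicate.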

[15] = Lipophilicity, log D at pH 7.4; type: physicochemical; conditions: buffer
[16] = Agonist activity at human alpha7 nAChR/mouse 5HT3 chimeric receptor expressed in SH-EP1 cells assessed as increase in intracellular calcium level; type: functional, cell-based; summary of the method: as §3
Rattus norvegicus [17] = assay: Cognitive enhancement in sc dosed Sprague-Dawley rat assessed as reversal of amphetamine-induced auditory sensory gating deficits; type: functional; conditions: read-out: MED; summary of the method: as §2
[18] = Aqueous solubility of the compound; type: physicochemical; conditions: buffer

With `Cc1ccc2oc(N3CCN4CCC3CC4)nc2n1` the Papp A→B at 2 µM [1] was 18 ×10⁻⁶ cm/s, the pKi [2] was 5.28 and the ED50 [3] was 0.34 mg/kg. The Kp at 40 min [4] was 1.5, the Activity (Rattus norvegicus [5]) was “Active” and the pKi [6] was 7.87. The Activity (Rattus norvegicus [7]) was “Active”, the pIC50 [8] was 8.30 and the Fu (Plasma) was 0.78%. The Efficacy [9] was 46%, the Activity (Rattus norvegicus [10]) was “Active” and the bioavailability [11] was 73%. The Activity (Rattus norvegicus [12]) was “Active”, the pKi [13] was 5.08 and the pKi [14] was 5.87. The logD [15] was 0.36, the pEC50 [16] was 6.61 and the minimal effective dose (Rattus norvegicus [17]) was 0.3 mg/kg. For the same compound, the solubility [18] was > 2400 µg/mL.
